# Measured values reported in article PMC7184160 (EBioMedicine, 2020).
# Read-outs that look alike come from different tables or passages of the source.
# Experiments:
# [1] = tested on: metastatic RCC; details: range over the agents, cited from earlier work
# [2] = tested on: metastatic RCC; details: phase II, advanced RCC after one previous antiangiogenic therapy; cited from earlier work
# [3] = phase 1 safety and tolerability of vorolanib plus everolimus; format: in vivo, human; details: in the combination, 22 patients
# Procedure, shortened: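 Open-label, single-centre 3+3 escalation in Chinese patients with advanced ccRCC after failed standard therapy. Oral test compound at 100, 150 or 200 mg daily, given 4 h after partner drug at a fixed 5 mg daily, in 28-day cycles. AEs graded by CTCAE v4.03. Allowed changes: stepwise reduction 200→150→100 mg/day, partner drug 5 mg every other day, and interruption up to 4 weeks.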
# [4] = cited from earlier work
# [5] = cited from earlier work; remark: listed apart in the source
# [6] = cited from earlier work; remark: listed apart in the source
# [7] = plasma pharmacokinetics of vorolanib, X-297 and everolimus; format: in vivo; details: human, oral, t1/2z (half-life), range over cohorts, first single dose, vorolanib 100–200 mg in combination with everolimus 5 mg
# [8] = cited from earlier work; remark: listed apart in the source
# [9] = tested on: VEGFR2 (KDR), PDGFR, Flt3 and c-Kit; details: range over VEGFR2 (KDR), ref unpublished data; cited from earlier work
# [10] = established second-line monotherapies, Discussion
# [11] = second-line options for metastatic RCC
# [12] = monotherapy 50–800 mg once daily
molecule,measurement,setting,value
CNC(=O)c1ccccc1Sc1ccc2c(/C=C/c3ccccn3)n[nH]c2c1 [axitinib],median PFS,[1]; [10],4.4–8.3 months
same,median PFS,[1]; [11],3.8–7.4 months
COc1cc2nccc(Oc3ccc(NC(=O)C4(C(=O)Nc5ccc(F)cc5)CC4)cc3)c2cc1OC [cabozantinib],median PFS,[1]; [10],4.4–8.3 months
same,median PFS,[1]; [11],3.8–7.4 months
CO[C@H]1C[C@@H]2CC[C@@H](C)[C@@](O)(O2)C(=O)C(=O)N2CCCC[C@H]2C(=O)O[C@H]([C@H](C)C[C@@H]2CC[C@@H](OCCO)[C@H](OC)C2)CC(=O)[C@H](C)/C=C(\C)[C@@H](O)[C@@H](OC)C(=O)[C@H](C)C[C@H](C)/C=C/C=C/C=C/1C [everolimus],median PFS,[2],5.5 months
same,patients with dose interruption,[3],eight
same,patients with grade 3 and 4 events,[4],50%
same,median PFS,[1]; [10],4.4–8.3 months
same,median PFS,[1]; [11],3.8–7.4 months
COc1cc2nccc(Oc3ccc(NC(=O)NC4CC4)c(Cl)c3)c2cc1C(N)=O [lenvatinib],median PFS,[2],7.4 months
CCN(CC)CCNC(=O)c1c(C)[nH]c(/C=C2\C(=O)Nc3ccc(F)cc32)c1C [sunitinib],grade 3/4 AE diarrhea,[5],5%
same,grade 3/4 AE fatigue,[5],7%
same,grade 3/4 AE hand-foot syndrome,[5],5%
same,grade 3/4 AE hypertension,[5],8%
same,grade 3/4 AE increased lipase,[5],13%
same,grade 3/4 AE lymphopenia,[5],12%
same,grade 3/4 AE neutropenia,[5],11%
same,grade 3/4 AE vomiting,[5],4%
"Cc1[nH]c(/C=C2\C(=O)Nc3ccc(F)cc32)c(C)c1C(=O)N[C@H]1CCN(C(=O)N(C)C)C1 [vorolanib, Vorolanib]",patients with grade 3 or higher events,[6]; across 100 to 250 mg dose cohort,7 out of 19
same,recommended dose for monotherapy,[6],200 mg
same,MTD,"[6]; monotherapy 50–250 mg once daily, Chinese patients",not achieved
same,dose-limited toxicity (DLT),"[6]; monotherapy, China",No dose-limited toxicity (DLT) was observed
same,patients with dose interruption,[3],fourteen
same,patients with dose reduction,[3],four
same,half-life,[7],4.74 to 12.9 h
same,grade 4 AEs or deaths related to vorolanib,[8]; [12],no grade 4 AEs or deaths related to vorolanib was reported
same,treatment-related grade 3 adverse event proteinuria,[8]; [12],4%
same,apparent saturation of absorption (dose),[8]; monotherapy tablet once daily,400 to 800 mg
same,MTD,"[8]; monotherapy tablet, dose range 50–800 mg once daily, solid tumors",not achieved
same,maximum tolerated dose (MTD),"[8]; monotherapy, dose range 20 to 400 mg daily",without achieving the most tolerated dose (MTD)
same,recommended dose of monotherapy,"[8]; once daily, patients with advanced cancer",400 mg
same,IC50,[9],130 to 1120 pM
nivolumab,median PFS,[1]; [10],4.4–8.3 months
same,median PFS,[1]; [11],3.8–7.4 months
